# From PubChem BioAssay
# Only some compounds are listed: those with a hit (about 3.6% of all), similar ones and a draw of the others.
# FGF22 binding: binders of human FGF22 protein, primary screen, FGF22 synaptogenesis inhibitor project, biophysical, thermal shift, single point; Fibroblast growth factor 22 (Homo sapiens), Q9HCT0; recombinant FGF22 thermal shift, SYPRO orange fluorescence; percent of sucrose octasulfate shift, DMSO zero; activity (Tm shift, normalised), % at 9.99 µM; 1.5% of 340,000 active; AID 651658, 2012;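 active = mean Tm shift, scaled 0 neutral to 100 positive control, at about 1.3% or above, every replicate too, limit read from the data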
# Target sequence (Q9HCT0 whole entry, looked up): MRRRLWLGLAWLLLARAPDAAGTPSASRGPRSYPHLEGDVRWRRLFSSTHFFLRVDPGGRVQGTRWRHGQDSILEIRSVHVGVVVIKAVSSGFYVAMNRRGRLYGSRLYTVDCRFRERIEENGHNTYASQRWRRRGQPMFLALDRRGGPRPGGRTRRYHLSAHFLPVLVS
# NR3A LBD binder: binders of NR3A ligand-binding domain, primary screen, biophysical, differential scanning fluorimetry, uHTS; NR3A LBD differential scanning fluorimetry, Tm shift; 0% = protein alone, 100% = glycine-bound protein; 2.5% of 340,000 active; Tm shift relative to glycine control, % at 25 µM; AID 1259313, 2017; Glutamate receptor ionotropic, NMDA 3A (GRIN3A) ligand-binding domain;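 active = melting temperature shift of at least 10% of the positive control shift, at one fixed dose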
# ZTA DNA inh: blocks Epstein-Barr virus ZTA, an EBNA-1 counter-screen | P03206 | ZTA-DNA binding, fluorescence polarization | inhibition, % at 11 µM | 0.15% of 320,000 active; in the data active = inhibition above about 33%
# Target sequence (P03206 whole entry, looked up): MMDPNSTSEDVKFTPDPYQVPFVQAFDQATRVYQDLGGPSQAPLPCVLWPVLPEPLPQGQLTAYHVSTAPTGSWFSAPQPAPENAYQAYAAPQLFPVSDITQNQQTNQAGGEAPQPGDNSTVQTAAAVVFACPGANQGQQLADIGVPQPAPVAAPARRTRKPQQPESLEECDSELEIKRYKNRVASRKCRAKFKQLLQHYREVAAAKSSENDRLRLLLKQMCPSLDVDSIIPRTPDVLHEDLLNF
# DNA FID counter: compounds displacing fluorescent DNA intercalator, primary screen, artefact control for HCV NS3 helicase inhibitor project, biochemical, FID fluorescence. inhibition, % at 7.9 µM. DNA fluorescent intercalator displacement. AID 1845, 2009. 0.17% of 290,000 active; in the data active = inhibition above about 37%;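 also: 0% = vehicle and 100% = reference compound; higher means more ethidium bromide displaced from hairpin DNA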
# NS3 helicase inh: inhibitors of HCV NS3 helicase, primary screen, biochemical, Cy5 molecular beacon fluorescence; NS3 helicase DNA unwinding; 0.56% of 290,000 active; inhibition, % at 10.9 µM; Hepatitis C virus NS3 helicase;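 active = inhibition above the mean of all tested compounds plus 3 SD, set per campaign, cut at about 35% in these data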;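 also: 0% = DMSO wells and 100% = thioflavine S control wells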
#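 System: NS3 helicase fragment of HCV / Schedule: 1 h at 25 °C / Control set: DMSO alone as 0% and 110 µM thioflavine S as 100% / Reagent: Cy5/quencher beacon DNA duplex and ATP to start / Technique: Cy5 fluorescence / Replication: singlicate / Evaluation: % inhibition of end-to-start signal ratio versus controls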
# EBNA-1 inh: EBNA-1 DNA-binding inhibitors, primary screen, biochemical, fluorescence polarization; AID 1950, 2009; inhibition, % at 14.8 µM; 0.34% of 300,000 active; in the data active = inhibition above about 28%
# Numbers without * were called inactive; / = no result shown.
SMILES,FGF22 binding,NR3A LBD binder,ZTA DNA inh,DNA FID counter,NS3 helicase inh,EBNA-1 inh
Cc1cc(NC(=O)c2ccccc2NS(=O)(=O)c2c(C)c(C)cc(C)c2C)no1,/,7,-14,-3,-10,-6
O=C(/C=C/c1cccc([N+](=O)[O-])c1)c1cccs1,0,0,8,-1,3,19
CCCCCCCN1C2=NCCCN2c2ccccc21,43*,-1,-7,14,-11,2
O=c1[nH]c2ccccc2nc1/C=C/c1ccc(F)cc1,43*,-4,-7,-1,-4,0
COc1ccc(/C=C(/NC(=O)c2ccc(OC)c(OC)c2)C(=O)NCCc2c[nH]c3ccccc23)cc1,0,1,-21,-31,11,4
O=S(=O)(c1ccc(NC(=S)NCCc2ccccc2)cc1)N1CCOCC1,/,24*,13,-7,2,-8
CCS(=O)(=O)N1CCCCN2[C@@H](CO)[C@@H](c3ccc(-c4ccccc4C)cc3)[C@@H]2C1,0,/,/,/,/,/
C=CCn1c(SCC(=O)Nc2cc(C)on2)nc2sc(C)c(C)c2c1=O,/,21*,-7,0,2,17
COc1cc(/C=C(\C#N)C(=O)NCC2CCCO2)ccc1OCC(=O)O (stereo unspecified),0,-2,10,-3,-6,13
CSC1=NSC2=NC(=O)/C(=C/c3coc4ccccc4c3=O)C(=N)N12,0,11*,21,-4,13,2
O=C(NCc1ccccc1Cl)c1cnccn1,/,-4,2,0,-1,-1
COc1cc(C(=O)Nc2nnc(SC)s2)c([N+](=O)[O-])cc1OC,44*,-1,3,3,3,-5
COc1cccc(-c2ccc(NC(=O)C3CCCN(Cc4ccccn4)C3)cc2)c1 (stereo unspecified),0,/,/,/,/,/
O=C(N[C@H]1CC[C@H](CCNS(=O)(=O)c2ccccc2)O[C@H]1CO)c1cccc(F)c1,0,/,/,/,/,/
Cc1noc(C)c1COC(=O)c1ccc(-c2nc3ccccc3s2)s1,/,21*,-24,6,0,7
Cc1nc(Nc2ccc(S(N)(=O)=O)cc2)sc1-c1ccccc1,0,16*,-12,-3,-13,-1
CCN(CC)c1ccc(/C=N/NS(=O)(=O)c2ccc(C)c([N+](=O)[O-])c2)cc1,0,7,-6,4,8,2
N#C[C@H]1[C@@H](c2ccc(-c3cccnc3)cc2)[C@@H](CO)N1C(=O)Nc1ccc(F)cc1,0,/,/,/,/,/
Cc1ccc(NC(=O)C2CCCN2C(=O)NC2CCCCC2)cc1F (stereo unspecified),43*,-1,-1,-13,4,-7
CC(C)OC(=O)N(C)C[C@H]1OCc2ccccc2-c2ccccc2C(=O)N([C@H](C)CO)C[C@H]1C,0,/,/,/,/,/
CC1CCN(C(=O)c2ccc(SCc3ccccc3F)c([N+](=O)[O-])c2)CC1,/,-1,-6,-3,5,38*
Cc1cccc(NC(=O)c2sc3nc(-c4ccccc4)cn3c2C)n1,0,-3,-10,-21,-12,5
C/C=C/c1cnc2c(c1)C(=O)N([C@@H](C)CO)C[C@H](C)[C@H](CN(C)S(=O)(=O)c1ccccc1)O2,0,/,/,/,/,/
COc1ccc(C(=O)Nc2ccc(C(=O)NCCc3ccccc3)cc2)cc1,44*,22*,-15,-9,3,-3
COc1ccc(NC(=O)c2cc(-c3ccccc3)oc2C)cc1,/,18*,5,-13,1,-3
CCOC(=O)c1c(N2C(=O)Nc3ccccc3N2O)n[nH]c1-c1cccc(OC)c1,43*,-1,-10,-4,-2,-10
O=C(CSc1nc2ccccc2s1)c1ccc(O)cc1O,0,30*,1,5,13,1
